Data from ChEMBL document CHEMBL1124832, “Functionalized congener approach for the design of novel muscarinic agents. Synthesis and pharmacological evaluation of N-methyl-N-[4-(1-pyrrolidinyl)-2-butynyl] amides” (J Med Chem, 1990).

Key:
[1] = target: T1, Muscarinic acetylcholine receptor M4 (Rattus norvegicus) (UniProt P08485); assay: Binding affinity at muscarinic acetylcholine receptor M4 from NG108-15 cell line in presence of [3H]-NMS; type: cell-based
T1 sequence (whole entry): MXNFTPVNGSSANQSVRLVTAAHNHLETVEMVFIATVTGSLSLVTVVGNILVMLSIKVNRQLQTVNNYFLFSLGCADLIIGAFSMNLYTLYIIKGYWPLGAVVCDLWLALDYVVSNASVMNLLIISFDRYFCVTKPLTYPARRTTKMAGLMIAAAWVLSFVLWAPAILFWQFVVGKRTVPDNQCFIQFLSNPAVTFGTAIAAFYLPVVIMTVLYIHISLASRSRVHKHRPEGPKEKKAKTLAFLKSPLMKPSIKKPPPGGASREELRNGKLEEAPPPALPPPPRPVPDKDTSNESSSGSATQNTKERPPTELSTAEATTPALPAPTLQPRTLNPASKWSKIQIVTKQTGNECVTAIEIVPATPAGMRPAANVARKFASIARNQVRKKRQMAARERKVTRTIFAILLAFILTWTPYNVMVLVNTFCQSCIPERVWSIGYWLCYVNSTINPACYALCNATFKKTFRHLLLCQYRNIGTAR
Outline: (§1)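 Crude membranes from confluent cells, lysed in 2 mM Tris-HCl (pH 7.1)/1 mM EDTA, homogenized, spun at 50000 g and stored at -70 °C. Membranes (150-300 µg protein) incubated 90 min at 37 °C with 0.5 nM [3H]NMS and 100 µM compound in DMEM-Hepes, then filtered on GF/B. Nonspecific binding taken with 1 µM atropine. Reported as percent displacement; two or three trials in triplicate.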

[2] = target: Muscarinic acetylcholine receptor M3 (Homo sapiens) (UniProt P20309); assay: Percent increase in [3H]myo-inositol at muscarinic acetylcholine receptor M3 from SK-N-SH human neuroblastoma cells; type: cell-based; set-up: concentration or dose not given beside the values
Muscarinic acetylcholine receptor M3 (Homo sapiens), sequence (P20309 whole entry, looked up): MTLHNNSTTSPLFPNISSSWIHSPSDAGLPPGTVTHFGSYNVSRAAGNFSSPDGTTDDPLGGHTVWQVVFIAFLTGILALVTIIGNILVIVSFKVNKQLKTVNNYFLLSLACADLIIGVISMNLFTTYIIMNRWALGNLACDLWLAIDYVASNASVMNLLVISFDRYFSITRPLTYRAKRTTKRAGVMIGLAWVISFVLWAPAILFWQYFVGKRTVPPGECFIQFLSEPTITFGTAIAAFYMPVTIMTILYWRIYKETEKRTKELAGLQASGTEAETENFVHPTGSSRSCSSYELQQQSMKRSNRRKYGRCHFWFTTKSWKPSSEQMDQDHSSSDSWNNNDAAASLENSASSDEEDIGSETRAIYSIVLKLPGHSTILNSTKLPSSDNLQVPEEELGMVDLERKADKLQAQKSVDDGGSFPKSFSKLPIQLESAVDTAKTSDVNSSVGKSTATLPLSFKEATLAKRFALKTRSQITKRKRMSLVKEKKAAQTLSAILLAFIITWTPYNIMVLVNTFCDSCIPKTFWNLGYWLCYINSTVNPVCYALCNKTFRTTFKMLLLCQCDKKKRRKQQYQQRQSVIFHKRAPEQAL
Outline: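 SK-N-SH cells grown in DMEM with 10% newborn calf serum and plated at 100000 cells/well. After 24 h they were labeled overnight with [3H]-myo-inositol (2 µCi/well). Cells were rinsed and preincubated 5 min at 37 °C in 10 mM LiCl DMEM-Hepes, then exposed to 100 µM final compound for 30 min at 37 °C. Reported as percent increase relative to oxotremorine M (100%); two or three trials in triplicate.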

[3] = target: Muscarinic acetylcholine receptor M3 (Homo sapiens) (UniProt P20309); assay: Percent binding affinity at muscarinic acetylcholine receptor M3 from SK-N-SH human neuroblastoma cells in presence of [3H]NMS; type: cell-based; outline: as §1
[4] = target: T1, Muscarinic acetylcholine receptor M4 (Rattus norvegicus); assay: Percent inhibition against muscarinic acetylcholine receptor M4 from NG108-15 cell line; type: cell-based; set-up: concentration or dose not given beside the values
Outline: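 NG108-15 cells grown to 90% confluence and preincubated 10 min at 37 °C in 1 mM IBMX in DMEM-Hepes. Compound (100 µM final) and PGE1 (5 µM final) were added for 15 min at 37 °C. cAMP was extracted in 0.1 N HCl for 30 min at room temperature, lyophilized and measured by radioimmunoassay. Reported as percent inhibition versus no-compound control; three trials in triplicate.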

[5] = target: Muscarinic acetylcholine receptor; assay: Binding affinity was determined using [3H]-NMS for Muscarinic acetylcholine receptor in SK-N-SH neuroblastoma cells; type: cell-based, Homo sapiens
Outline: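 SK-N-SH crude membranes from hypotonic lysis (2 mM Tris-HCl pH 7.1, 1 mM EDTA), 50000 g pellets. Competition used varied compound concentrations with 1 nM [3H]NMS in DMEM-Hepes, 60 min at 37°C, then GF/B filtration. Atropine defined nonspecific binding. Ki was obtained by Cheng-Prusoff from the [3H]NMS Kd (saturation, 10 min at 37°C). Means ± SEM of three determinations in duplicate.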

SK-N-SH = assay: Percent inhibition of stimulation of PI turnover of Oxotremorine M (100 uM) in SK-N-SH cells at 100 uM; type: functional, Homo sapiens

| Structure (SMILES) | Affinity [1] [%] | Activity [2] [%] | Affinity [3] [%] | Activity [4] [%] | Ki [5] [µM] | Inhibition (SK-N-SH) [%] |
| --- | --- | --- | --- | --- | --- | --- |
| CN(CC#CCN1CCCC1)C(=O)CCCNC(=O)c1ccccc1 | 27.7 | < 1 | 30.3 | < 1 | – | – |
| CN(CC#CCN1CCCC1)C(=O)CCCCCCNC(=O)OC(C)(C)C.O=C(O)C(=O)O | 77.9 | < 1 | 81.4 | < 1 | 10.9 | – |
| CN(CC#CCN1CCCC1)C(=O)CCCNC(=O)OC(C)(C)C | 24.4 | < 1 | 32.1 | 3.5 | – | – |
| CN(CC#CCN1CCCC1)C(=O)CCCCNC(=O)OC(C)(C)C | 26.7 | 1 | 32.1 | 0.5 | – | – |
| CC(=O)N(C)CC#CCN1CCCC1 | 79.6 | 48 | 88.8 | 63.2 | 4.96 | – |
| CC(=O)NCCCCCCC(=O)N(C)CC#CCN1CCCC1 | 20.4 | 1 | 24.6 | 6.9 | – | – |
| CC(=O)NCCCCCCCC(=O)N(C)CC#CCN1CCCC1 | 50.4 | < 1 | 59.1 | < 1 | – | – |
| CN(CC#CCN1CCCC1)C(=O)CCCNC(=O)CN | 31 | 7 | 47 | < 1 | – | – |
| CN(CC#CCN1CCCC1)C(=O)CCCCCN.O=C(O)C(F)(F)F.O=C(O)C(F)(F)F | 37.9 | < 1 | 55.9 | 14.3 | – | 47 |
| CN(CC#CCN1CCCC1)C(=O)CCN.O=C(O)C(F)(F)F.O=C(O)C(F)(F)F | 15.1 | < 1 | 18.1 | 20.8 | – | 20 |
| CN(CC#CCN1CCCC1)C(=O)CNC(=O)OC(C)(C)C | 32.6 | < 1 | 40 | 7 | – | – |
| CN(CC#CCN1CCCC1)C(=O)CCCCCNC(=O)c1ccccc1 | 52.8 | < 1 | 51.7 | < 1 | – | – |
| CN(CC#CCN1CCCC1)C(=O)CN | 23.5 | < 1 | 17.3 | 26.1 | – | – |
| CC(=O)N(C)C(C)C#CCN1CCCC1 (stereo unspecified) | 97 | < 1 | 99 | 36 | 0.33 | – |
| CN(CC#CCN1CCCC1)C(=O)c1cccc(Cl)c1 | 34 | 4 | 55 | < 1 | – | – |
| CN(CC#CCN1CCCC1)C(=O)CCCCCNC(=O)OC(C)(C)C | 31.9 | < 1 | 39.1 | < 1 | – | – |
| CN(CC#CCN1CCCC1)C(=O)CCCCCCCNC(=O)OC(C)(C)C.O=C(O)C(=O)O | 89 | < 1 | 92.1 | < 1 | 4.9 | – |
| CN(CC#CCN1CCCC1)C(=O)CCCCCNC(=O)CN | 57 | < 1 | 65 | < 1 | – | – |
| CN(CC#CCN1CCCC1)C(=O)CCCCCNC(=O)CCNC(=O)OC(C)(C)C | 57.3 | < 1 | 59.1 | < 1 | – | – |
| CN(CC#CCN1CCCC1)C(=O)CCCCCCCN.O=C(O)C(F)(F)F.O=C(O)C(F)(F)F | 92.3 | < 1 | 93.7 | < 1 | 1.4 | – |

| Structure (SMILES) | Affinity [1] [%] | Activity [2] [%] | Affinity [3] [%] | Activity [4] [%] | Ki [5] [µM] | Inhibition (SK-N-SH) [%] |
| --- | --- | --- | --- | --- | --- | --- |
| CC(=O)NCCCC(=O)N(C)CC#CCN1CCCC1 | 19.1 | 14 | 15.6 | 8 | – | – |
| CN(CC#CCN1CCCC1)C(=O)c1ccccc1 | 25 | 8 | 40 | < 1 | – | – |
| CN(CC#CCN1CCCC1)C(=O)CCCNC(=O)CCNC(=O)OC(C)(C)C | 38.8 | < 1 | 39.2 | < 1 | – | – |
| CC(=O)NCC(=O)N(C)CC#CCN1CCCC1 | 24 | 8 | 12.5 | 14.1 | – | – |
| CN(CC#CCN1CCCC1)C(=O)CCCCCCN.O=C(O)C(F)(F)F.O=C(O)C(F)(F)F | 72.1 | < 1 | 81.9 | 3 | 6.7 | – |
| C[N+](C)(C)CC#CCN1CCCC1=O | 96.2 | 100 | 52.1 | 64.1 | – | – |
| CN(CC#CCN1CCCC1)C(=O)CCCNC(=O)CCN | 29 | 7 | 40.5 | < 1 | – | – |
| CC(=O)NCCCCC(=O)N(C)CC#CCN1CCCC1 | 17.9 | < 1 | 29.4 | 5.2 | – | – |
| CN(CC#CCN1CCCC1)C(=O)CCCCCNC(=O)CCN | 56.8 | 7 | 70.5 | < 1 | – | – |
| CN(CC#CCN1CCCC1)C(=O)CCCN | 12.1 | < 1 | 20 | 3.7 | – | – |
| CC(=O)NCCCCCC(=O)N(C)CC#CCN1CCCC1 | 22.7 | 1 | 17.4 | 3 | – | – |
| COC(=O)CCC(=O)N(C)CC#CCN1CCCC1 | 7 | < 1 | 28 | < 1 | – | – |
| CN(CC#CCN1CCCC1)C(=O)CCCCN.O=C(O)C(F)(F)F.O=C(O)C(F)(F)F | 22.4 | < 1 | 34.4 | 15.8 | – | 44 |
| CN(CC#CCN1CCCC1)C(=O)CCCCCNC(=O)CNC(=O)OC(C)(C)C | 52.3 | 3 | 52.6 | < 1 | – | – |
| CN(CC#CCN1CCCC1)C(=O)CCNC(=O)OC(C)(C)C | 36.3 | < 1 | 45.1 | 12.5 | – | – |
| CC(=O)NCCC(=O)N(C)CC#CCN1CCCC1.O=C(O)C(=O)O | 67.7 | < 1 | 67.4 | 10.2 | – | 43 |
| CN(CC#CCN1CCCC1)C(=O)CCC(=O)NCCN | 14 | < 1 | 25 | < 1 | – | – |
| CN(CC#CCN1CCCC1)C(=O)CCC(=O)O | 0 | < 1 | 6 | < 1 | – | – |
| CN(CC#CCN1CCCC1)C(=O)CCCNC(=O)CNC(=O)OC(C)(C)C | 24.4 | < 1 | 37.5 | < 1 | – | – |
